Assay results: ChEMBL document CHEMBL2424631, “The carbonate analogues of 5'-halogenated resiniferatoxin as TRPV1 ligands” (Eur J Med Chem, 2013)

target: Transient receptor potential cation channel subfamily V member 1 (Rattus norvegicus) (UniProt O35433); experiment: Partial antagonist activity at rat TRPV1 expressed in CHO cells assessed as inhibition of capsaicin-stimulated Ca2+ uptake measured as residual agonism; format: cell-based; settings: concentration not given here
How it was run: (§1)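 Functional 45Ca2+ uptake assay in CHO cells heterologously expressing rat or human TRPV1. Agonism is reported as EC50, and as % of the capsaicin response. Antagonism is reported as Ki(ant) against capsaicin-stimulated 45Ca2+ uptake, and as % antagonism of that response. Ki and EC50 are mean ± SEM of three or more independent experiments.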

Transient receptor potential cation channel subfamily V member 1 (Rattus norvegicus), sequence (O35433 whole entry): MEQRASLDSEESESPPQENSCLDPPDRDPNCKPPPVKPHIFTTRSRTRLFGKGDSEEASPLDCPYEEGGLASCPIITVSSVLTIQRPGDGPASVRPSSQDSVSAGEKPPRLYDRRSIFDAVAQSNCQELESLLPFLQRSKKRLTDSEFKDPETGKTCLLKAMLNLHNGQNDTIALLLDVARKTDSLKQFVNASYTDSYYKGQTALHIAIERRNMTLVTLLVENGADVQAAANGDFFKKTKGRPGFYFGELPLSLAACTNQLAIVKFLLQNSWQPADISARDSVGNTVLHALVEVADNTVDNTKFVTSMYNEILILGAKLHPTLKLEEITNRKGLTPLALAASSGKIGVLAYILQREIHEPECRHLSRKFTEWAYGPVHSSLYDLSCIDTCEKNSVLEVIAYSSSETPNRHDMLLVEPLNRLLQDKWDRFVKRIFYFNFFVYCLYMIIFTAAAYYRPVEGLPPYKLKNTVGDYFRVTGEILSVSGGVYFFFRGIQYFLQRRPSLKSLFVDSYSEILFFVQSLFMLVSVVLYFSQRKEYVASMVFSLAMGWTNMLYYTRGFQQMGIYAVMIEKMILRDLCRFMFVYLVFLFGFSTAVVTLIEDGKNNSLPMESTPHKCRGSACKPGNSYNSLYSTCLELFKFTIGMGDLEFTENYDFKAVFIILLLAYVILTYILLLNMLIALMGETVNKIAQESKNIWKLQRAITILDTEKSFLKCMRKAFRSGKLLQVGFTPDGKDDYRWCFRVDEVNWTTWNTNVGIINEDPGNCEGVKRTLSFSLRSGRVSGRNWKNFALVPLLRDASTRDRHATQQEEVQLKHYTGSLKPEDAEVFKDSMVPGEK

For `C=C(C)[C@]12C[C@@H](C)[C@@]34O[C@](Cc5ccccc5)(O[C@@H]1[C@@H]3C=C(COC(=O)Oc1cc(Br)c(O)c(OC)c1)C[C@]1(O)C(=O)C(C)=C[C@@H]41)O2`, the inhibition was 13%.

target: Transient receptor potential cation channel subfamily V member 1 (Rattus norvegicus) (UniProt O35433); experiment: Ratio of I-RTX Ki to compound Ki for rat TRPV1 expressed in CHO cells; format: cell-based; settings: not given

Point of comparison: `C=C(C)[C@]12C[C@@H](C)[C@@]34O[C@](Cc5ccccc5)(O[C@@H]1[C@@H]3C=C(COC(=O)Oc1cc(Br)c(N)c(OC)c1)C[C@]1(O)C(=O)C(C)=C[C@@H]41)O2`, Ratio Ki 5. Against it:
- C=C(C)[C@]12C[C@@H](C)[C@@]34O[C@](Cc5ccccc5)(O[C@@H]1[C@@H]3C=C(COC(=O)Oc1cc(Cl)c(N)c(OC)c1)C[C@]1(O)C(=O)C(C)=C[C@@H]41)O2 — the same, 5
- C=C(C)[C@]12C[C@@H](C)[C@@]34O[C@](Cc5ccccc5)(O[C@@H]1[C@@H]3C=C(COC(=O)Oc1cc(Br)c(O)c(OC)c1)C[C@]1(O)C(=O)C(C)=C[C@@H]41)O2 — lower, 2
- C=C(C)[C@]12C[C@@H](C)[C@@]34O[C@](Cc5ccccc5)(O[C@@H]1[C@@H]3C=C(COC(=O)Oc1cc(I)c(O)c(OC)c1)C[C@]1(O)C(=O)C(C)=C[C@@H]41)O2 — the same, 5

target: Transient receptor potential cation channel subfamily V member 1 (Rattus norvegicus) (UniProt O35433); experiment: Agonist activity at rat TRPV1 expressed in CHO cells assessed as stimulation of Ca2+ uptake relative to capsaicin; format: cell-based; settings: not given; how it was run: as §1

Point of comparison: `C=C(C)[C@]12C[C@@H](C)[C@@]34O[C@](Cc5ccccc5)(O[C@@H]1[C@@H]3C=C(COC(=O)Oc1ccc(NS(C)(=O)=O)c(OC)c1)C[C@]1(O)C(=O)C(C)=C[C@@H]41)O2`, Activity 89%. Against it:
- C=C(C)[C@]12C[C@@H](C)[C@@]34O[C@](Cc5ccccc5)(O[C@@H]1[C@@H]3C=C(COC(=O)Oc1cc(F)c(N)c(OC)c1)C[C@]1(O)C(=O)C(C)=C[C@@H]41)O2 — lower, 83%

target: T1, Transient receptor potential cation channel subfamily V member 1 (Homo sapiens, UniProt Q8NER1); experiment: Displacement of [3H]RTX from human TRPV1 expressed in CHO cells; format: cell-based; settings: not given
How it was run: (§2)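 Competitive binding against [3H]RTX on rat or human TRPV1 heterologously expressed in CHO cells. Affinity is reported as Ki, as mean ± SEM of three or more independent experiments.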

T1 sequence (Q8NER1 whole entry): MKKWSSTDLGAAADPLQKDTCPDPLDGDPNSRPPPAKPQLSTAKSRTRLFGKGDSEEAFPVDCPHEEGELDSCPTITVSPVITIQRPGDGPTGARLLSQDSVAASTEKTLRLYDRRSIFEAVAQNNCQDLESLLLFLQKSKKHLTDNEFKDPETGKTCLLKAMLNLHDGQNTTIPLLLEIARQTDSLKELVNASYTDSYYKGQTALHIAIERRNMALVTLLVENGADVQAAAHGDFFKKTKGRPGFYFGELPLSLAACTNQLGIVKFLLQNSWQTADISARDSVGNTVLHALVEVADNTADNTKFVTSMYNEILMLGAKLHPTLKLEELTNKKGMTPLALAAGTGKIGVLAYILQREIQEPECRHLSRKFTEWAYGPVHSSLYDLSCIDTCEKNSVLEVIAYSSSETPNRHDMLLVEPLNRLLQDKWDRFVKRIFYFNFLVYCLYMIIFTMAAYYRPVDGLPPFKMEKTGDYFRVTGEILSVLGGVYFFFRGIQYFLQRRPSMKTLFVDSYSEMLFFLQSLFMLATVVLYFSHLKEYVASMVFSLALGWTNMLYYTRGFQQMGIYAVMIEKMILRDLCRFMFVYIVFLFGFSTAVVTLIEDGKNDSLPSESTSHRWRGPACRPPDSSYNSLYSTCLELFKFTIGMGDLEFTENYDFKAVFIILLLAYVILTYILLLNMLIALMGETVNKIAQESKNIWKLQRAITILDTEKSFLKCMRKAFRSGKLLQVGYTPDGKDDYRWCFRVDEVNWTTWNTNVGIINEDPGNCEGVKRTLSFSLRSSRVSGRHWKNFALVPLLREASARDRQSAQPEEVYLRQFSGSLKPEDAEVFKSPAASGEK

Point of comparison: `C=C(C)[C@]12C[C@@H](C)[C@@]34O[C@](Cc5ccccc5)(O[C@@H]1[C@@H]3C=C(COC(=O)Oc1cc(Br)c(N)c(OC)c1)C[C@]1(O)C(=O)C(C)=C[C@@H]41)O2`, Ki 0.212 µM. Against it:
- C=C(C)[C@]12C[C@@H](C)[C@@]34O[C@](Cc5ccccc5)(O[C@@H]1[C@@H]3C=C(COC(=O)Oc1cc(Cl)c(N)c(OC)c1)C[C@]1(O)C(=O)C(C)=C[C@@H]41)O2 — 1.6-fold higher, 0.33 µM
- C=C(C)[C@]12C[C@@H](C)[C@@]34O[C@](Cc5ccccc5)(O[C@@H]1[C@@H]3C=C(COC(=O)Oc1cc(F)c(N)c(OC)c1)C[C@]1(O)C(=O)C(C)=C[C@@H]41)O2 — 3.9-fold higher, 0.83 µM
- C=C(C)[C@]12C[C@@H](C)[C@@]34O[C@](Cc5ccccc5)(O[C@@H]1[C@@H]3C=C(COC(=O)Oc1cc(Br)c(O)c(OC)c1)C[C@]1(O)C(=O)C(C)=C[C@@H]41)O2 — 6.4-fold lower, 0.0333 µM
- C=C(C)[C@]12C[C@@H](C)[C@@]34O[C@](Cc5ccccc5)(O[C@@H]1[C@@H]3C=C(COC(=O)Oc1cc(I)c(O)c(OC)c1)C[C@]1(O)C(=O)C(C)=C[C@@H]41)O2 — 4.3-fold lower, 0.049 µM
- C=C(C)[C@]12C[C@@H](C)[C@@]34O[C@](Cc5ccccc5)(O[C@@H]1[C@@H]3C=C(COC(=O)Oc1ccc(NS(C)(=O)=O)c(OC)c1)C[C@]1(O)C(=O)C(C)=C[C@@H]41)O2 — 2.6-fold lower, 0.082 µM

target: T2, Transient receptor potential cation channel subfamily V member 1 (Rattus norvegicus, UniProt O35433); experiment: Agonist activity at rat TRPV1 expressed in CHO cells assessed as stimulation of Ca2+ uptake; format: cell-based; settings: not given; how it was run: as §1
T2 sequence (O35433 whole entry): as the sequence (O35433 whole entry) above

Point of comparison: `C=C(C)[C@]12C[C@@H](C)[C@@]34O[C@](Cc5ccccc5)(O[C@@H]1[C@@H]3C=C(COC(=O)Oc1cc(F)c(N)c(OC)c1)C[C@]1(O)C(=O)C(C)=C[C@@H]41)O2`, EC50 0.00317 µM. Against it:
- C=C(C)[C@]12C[C@@H](C)[C@@]34O[C@](Cc5ccccc5)(O[C@@H]1[C@@H]3C=C(COC(=O)Oc1ccc(NS(C)(=O)=O)c(OC)c1)C[C@]1(O)C(=O)C(C)=C[C@@H]41)O2 — within 1.5-fold, 0.00462 µM

target: T2, Transient receptor potential cation channel subfamily V member 1; experiment: Antagonist activity at rat TRPV1 expressed in CHO cells assessed as inhibition of capsaicin-stimulated Ca2+ uptake; format: cell-based; settings: not given; how it was run: as §1

Point of comparison: `C=C(C)[C@]12C[C@@H](C)[C@@]34O[C@](Cc5ccccc5)(O[C@@H]1[C@@H]3C=C(COC(=O)Oc1cc(Br)c(N)c(OC)c1)C[C@]1(O)C(=O)C(C)=C[C@@H]41)O2`, Ki 0.00246 µM. Against it:
- C=C(C)[C@]12C[C@@H](C)[C@@]34O[C@](Cc5ccccc5)(O[C@@H]1[C@@H]3C=C(COC(=O)Oc1cc(Cl)c(N)c(OC)c1)C[C@]1(O)C(=O)C(C)=C[C@@H]41)O2 — 1.7-fold higher, 0.00406 µM
- C=C(C)[C@]12C[C@@H](C)[C@@]34O[C@](Cc5ccccc5)(O[C@@H]1[C@@H]3C=C(COC(=O)Oc1cc(Br)c(O)c(OC)c1)C[C@]1(O)C(=O)C(C)=C[C@@H]41)O2 — 2.1-fold higher, 0.0052 µM
- C=C(C)[C@]12C[C@@H](C)[C@@]34O[C@](Cc5ccccc5)(O[C@@H]1[C@@H]3C=C(COC(=O)Oc1cc(I)c(O)c(OC)c1)C[C@]1(O)C(=O)C(C)=C[C@@H]41)O2 — within 1.5-fold, 0.00223 µM

target: T1, Transient receptor potential cation channel subfamily V member 1; experiment: Antagonist activity at human TRPV1 expressed in CHO cells assessed as inhibition of capsaicin-stimulated Ca2+ uptake; format: cell-based; settings: not given; how it was run: as §1

Point of comparison: `C=C(C)[C@]12C[C@@H](C)[C@@]34O[C@](Cc5ccccc5)(O[C@@H]1[C@@H]3C=C(COC(=O)Oc1cc(Br)c(N)c(OC)c1)C[C@]1(O)C(=O)C(C)=C[C@@H]41)O2`, Ki 0.666 µM. Against it:
- C=C(C)[C@]12C[C@@H](C)[C@@]34O[C@](Cc5ccccc5)(O[C@@H]1[C@@H]3C=C(COC(=O)Oc1cc(Cl)c(N)c(OC)c1)C[C@]1(O)C(=O)C(C)=C[C@@H]41)O2 — 2.1-fold higher, 1.4 µM
- C=C(C)[C@]12C[C@@H](C)[C@@]34O[C@](Cc5ccccc5)(O[C@@H]1[C@@H]3C=C(COC(=O)Oc1cc(Br)c(O)c(OC)c1)C[C@]1(O)C(=O)C(C)=C[C@@H]41)O2 — within 1.5-fold, 0.512 µM
- C=C(C)[C@]12C[C@@H](C)[C@@]34O[C@](Cc5ccccc5)(O[C@@H]1[C@@H]3C=C(COC(=O)Oc1cc(I)c(O)c(OC)c1)C[C@]1(O)C(=O)C(C)=C[C@@H]41)O2 — 3.5-fold lower, 0.189 µM

target: T1, Transient receptor potential cation channel subfamily V member 1; experiment: Agonist activity at human TRPV1 expressed in CHO cells assessed as stimulation of Ca2+ uptake; format: cell-based; settings: not given; how it was run: as §1

Point of comparison: `C=C(C)[C@]12C[C@@H](C)[C@@]34O[C@](Cc5ccccc5)(O[C@@H]1[C@@H]3C=C(COC(=O)Oc1ccc(NS(C)(=O)=O)c(OC)c1)C[C@]1(O)C(=O)C(C)=C[C@@H]41)O2`, EC50 0.0165 µM. Against it:
- C=C(C)[C@]12C[C@@H](C)[C@@]34O[C@](Cc5ccccc5)(O[C@@H]1[C@@H]3C=C(COC(=O)Oc1cc(F)c(N)c(OC)c1)C[C@]1(O)C(=O)C(C)=C[C@@H]41)O2 — within 1.5-fold, 0.0179 µM

target: T2, Transient receptor potential cation channel subfamily V member 1; experiment: Displacement of [3H]RTX from rat TRPV1 expressed in CHO cells; format: cell-based; settings: not given; how it was run: as §2

Point of comparison: `C=C(C)[C@]12C[C@@H](C)[C@@]34O[C@](Cc5ccccc5)(O[C@@H]1[C@@H]3C=C(COC(=O)Oc1cc(Cl)c(N)c(OC)c1)C[C@]1(O)C(=O)C(C)=C[C@@H]41)O2`, Ki 0.0025 µM. Against it:
- C=C(C)[C@]12C[C@@H](C)[C@@]34O[C@](Cc5ccccc5)(O[C@@H]1[C@@H]3C=C(COC(=O)Oc1cc(Br)c(N)c(OC)c1)C[C@]1(O)C(=O)C(C)=C[C@@H]41)O2 — within 1.5-fold, 0.00183 µM
- C=C(C)[C@]12C[C@@H](C)[C@@]34O[C@](Cc5ccccc5)(O[C@@H]1[C@@H]3C=C(COC(=O)Oc1cc(F)c(N)c(OC)c1)C[C@]1(O)C(=O)C(C)=C[C@@H]41)O2 — within 1.5-fold, 0.00221 µM
- C=C(C)[C@]12C[C@@H](C)[C@@]34O[C@](Cc5ccccc5)(O[C@@H]1[C@@H]3C=C(COC(=O)Oc1cc(Br)c(O)c(OC)c1)C[C@]1(O)C(=O)C(C)=C[C@@H]41)O2 — 1.5-fold lower, 0.00164 µM
- C=C(C)[C@]12C[C@@H](C)[C@@]34O[C@](Cc5ccccc5)(O[C@@H]1[C@@H]3C=C(COC(=O)Oc1cc(I)c(O)c(OC)c1)C[C@]1(O)C(=O)C(C)=C[C@@H]41)O2 — 1.5-fold lower, 0.00166 µM
- C=C(C)[C@]12C[C@@H](C)[C@@]34O[C@](Cc5ccccc5)(O[C@@H]1[C@@H]3C=C(COC(=O)Oc1ccc(NS(C)(=O)=O)c(OC)c1)C[C@]1(O)C(=O)C(C)=C[C@@H]41)O2 — 2-fold lower, 0.00128 µM
